Experimental data reported in ChEMBL document CHEMBL1125560, “Synthesis and physicochemical properties of sulfamate derivatives as topical antiglaucoma agents” (J Med Chem, 1992).
Values belong to the compound of their own block, whether it stands above or below them.

Columns and labels:
[1] = (§1) Partition coefficient at pH 7.4 between chloroform and water as a measure of lipid solubility.; format: ADME; details: read-out: pKa1
In short: (§2)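 Drug dissolved in 0.05 M phosphate buffer, pH 7.4, and shaken with an equal volume of chloroform to equilibrium. Aqueous drug concentration found from carbonic anhydrase inhibitory activity of aqueous samples against a standard curve. Organic concentration obtained by difference. Reported as organic/aqueous concentration ratio.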

[2] = as §1
[3] = tested on: Oryctolagus cuniculus; experiment: Compound was evaluated for decrease in intraocular pressure (IOP) (mmHg) at 1 hour postdosing to New Zealand white rabbits with 2% solubility; format: functional, Eye
In short: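 New Zealand white rabbits, at least six per test, 2–10 experiments. Eyes given one drop of topical anesthetic (proparacaine) before tonometer IOP readings, taken before dosing and at 1 h intervals after. Drug at 2% in 0.5% hydroxyethylcellulose, 50 μL to one eye, vehicle to the other. Value is treated-eye minus control-eye IOP at 1 h, mean.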

[4] = Compound was evaluated for partition coefficient at pH 7.4 (CHCl3/buffer); details: octanol/water
[5] = Solubility in water at pH 5.0; format: physicochemical
In short: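 Not measured directly. Intrinsic solubility S0 comes from equilibrium solubility in pH 7.4 phosphate buffer (2–4 days, UV read-out). Solubility at pH 5 is then calculated as S = S0(1 + 10^(pKa1−pH) + 10^(pH−pKa2)), using the imidazole and sulfonamide pKa values.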

[6] = molecular target: Carbonic anhydrase (Bos taurus, UniProt P00921+Q95323+P18915+Q3SZX4); experiment: Bovine erythrocyte carbonic anhydrase inhibitory activity of the compound.
[7] = Intrinsic solubility of the compound; format: ADME; details: read-out: S
In short: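 Compound equilibrated 2–4 days in pH 7.4 phosphate buffer in sealed rotating tubes, amount tripled if all dissolved. pH and concentration then measured: solution filtered (0.2 μm), diluted, concentration read by UV spectrum. Intrinsic solubility S0 derived from S = S0(1 + 10^(pKa1−pH) + 10^(pH−pKa2)).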

[8] = Partition coefficient of the compound at pH 7.4 between chloroform and water as a measure of lipid solubility.; format: ADME; details: read-out: pKa2; in short: as §2

SMILES: Cl.NS(=O)(=O)OCCOc1ccc(-n2ccnc2)cc1
pKa [1]: 5.98
pKa [2]: 9.05
IOP [3]: 2.5 mmHg
Partition coefficient [4]: 1.5
solubility [5]: 7400 µg/mL
IC50 [6]: 23 nM
solubility [7]: 700 µg/mL

SMILES: Cc1cn(-c2cccc(OS(N)(=O)=O)c2)cn1.Cl
pKa [1]: 6.09
pKa [2]: 8.08
Partition coefficient [4]: 0.73
solubility [5]: 6300 µg/mL
IC50 [6]: 94 nM
solubility [7]: 470 µg/mL

SMILES: Cl.NS(=O)(=O)Oc1cccc(-n2ccnc2)c1
pKa [1]: 5.4
pKa [2]: 9.05
IOP [3]: 1.5 mmHg
Partition coefficient [4]: 0.28
solubility [5]: 38000 µg/mL
IC50 [6]: 42 nM
solubility [7]: 11000 µg/mL

SMILES: Cl.NS(=O)(=O)Oc1ccc(-n2ccnc2)cc1
pKa [1]: 5.54
pKa [2]: 8
IOP [3]: 1.3 mmHg
Partition coefficient [4]: 0.16
solubility [5]: 1000 µg/mL
IC50 [6]: 120 nM
solubility [7]: 230 µg/mL

SMILES: Cc1nccn1-c1cccc(OS(N)(=O)=O)c1.Cl
pKa [1]: 6.47
pKa [2]: 7.99
IOP [3]: 0 mmHg
Partition coefficient [4]: 0.18
solubility [5]: 100000 µg/mL
IC50 [6]: 50 nM
solubility [7]: 3300 µg/mL

SMILES: Cc1cn(-c2cccc(OCCOS(N)(=O)=O)c2)cn1.Cl
pKa [1]: 6.34
pKa [2]: 8.96
Partition coefficient [4]: 4.6
solubility [5]: 4900 µg/mL
IC50 [6]: 210 nM
solubility [7]: 220 µg/mL

Now from value to compound, other results behind:

pKa [1]: 5.71
pKa [2]: 8.91
Partition coefficient [4]: 2.2
solubility [5]: 1500 µg/mL
IC50 [6]: 69 nM
solubility [7]: 250 µg/mL
SMILES: Cl.NS(=O)(=O)OCCOc1cccc(-n2ccnc2)c1
IOP [3]: 2.3 mmHg

pKa [1]: 6.09
pKa [8]: 9.22
Partition coefficient [4]: 5.5
solubility [5]: 1600 µg/mL
IC50 [6]: 250 nM
solubility [7]: 120 µg/mL
SMILES: Cl.NS(=O)(=O)OCCCOc1ccc(-n2ccnc2)cc1
IOP [3]: 0 mmHg

solubility [5]: < 710 µg/mL
SMILES: CC(=O)Nc1nnc(S(N)(=O)=O)s1.Cl
IOP [3]: 0 mmHg

pKa [1]: 6.9
pKa [8]: 8.99
Partition coefficient [4]: 1.1
solubility [5]: 114000 µg/mL
IC50 [6]: 77 nM
solubility [7]: 1400 µg/mL
SMILES: Cc1nccn1-c1cccc(OCCOS(N)(=O)=O)c1.Cl
IOP [3]: 1.7 mmHg
